How the values were obtained:
[1] = biological target: T1, cGMP-specific 3',5'-cyclic phosphodiesterase (Homo sapiens, UniProt O76074); test: Selectivity ratio of the compound against PDE6 to that of PED5
[2] = biological target: T1, cGMP-specific 3',5'-cyclic phosphodiesterase; test: Inhibitory activity against phosphodiesterase 5 (PDE5) obtained from human corpus cavernosum tissue
How it was run: (§1)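 Scintillation proximity assay: fixed enzyme amount with varying inhibitor concentrations; substrate cGMP (3:1 unlabelled to [³H]-labelled) at about 1/3 Km, so that IC50 ≈ Ki. Buffer 20 mM Tris–HCl pH 7.4, 5 mM MgCl2, BSA. Reactions started with enzyme, run 30–60 min at 30 °C, stopped with yttrium silicate SPA beads. Counts converted to % of uninhibited control; IC50 from curve fit.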

Phosphodiesterase 6 = test: Inhibitory activity against phosphodiesterase 6 (PDE6) obtained from canine or bovine retina; format: protein assay; how it was run: as §1
[3] = Relative inhibition of PDE11 and PDE5
[4] = biological target: Dual 3',5'-cyclic-AMP and -GMP phosphodiesterase 11A (Homo sapiens, UniProt Q9HCR9); test: Inhibitory activity against phosphodiesterase 11 (PDE11) obtained from recombinant Sf9 expression; how it was run: as §1
[5] = Relative inhibitoin of PDE11 and PDE5

Dual 3',5'-cyclic-AMP and -GMP phosphodiesterase 11A, sequence (Q9HCR9 whole entry): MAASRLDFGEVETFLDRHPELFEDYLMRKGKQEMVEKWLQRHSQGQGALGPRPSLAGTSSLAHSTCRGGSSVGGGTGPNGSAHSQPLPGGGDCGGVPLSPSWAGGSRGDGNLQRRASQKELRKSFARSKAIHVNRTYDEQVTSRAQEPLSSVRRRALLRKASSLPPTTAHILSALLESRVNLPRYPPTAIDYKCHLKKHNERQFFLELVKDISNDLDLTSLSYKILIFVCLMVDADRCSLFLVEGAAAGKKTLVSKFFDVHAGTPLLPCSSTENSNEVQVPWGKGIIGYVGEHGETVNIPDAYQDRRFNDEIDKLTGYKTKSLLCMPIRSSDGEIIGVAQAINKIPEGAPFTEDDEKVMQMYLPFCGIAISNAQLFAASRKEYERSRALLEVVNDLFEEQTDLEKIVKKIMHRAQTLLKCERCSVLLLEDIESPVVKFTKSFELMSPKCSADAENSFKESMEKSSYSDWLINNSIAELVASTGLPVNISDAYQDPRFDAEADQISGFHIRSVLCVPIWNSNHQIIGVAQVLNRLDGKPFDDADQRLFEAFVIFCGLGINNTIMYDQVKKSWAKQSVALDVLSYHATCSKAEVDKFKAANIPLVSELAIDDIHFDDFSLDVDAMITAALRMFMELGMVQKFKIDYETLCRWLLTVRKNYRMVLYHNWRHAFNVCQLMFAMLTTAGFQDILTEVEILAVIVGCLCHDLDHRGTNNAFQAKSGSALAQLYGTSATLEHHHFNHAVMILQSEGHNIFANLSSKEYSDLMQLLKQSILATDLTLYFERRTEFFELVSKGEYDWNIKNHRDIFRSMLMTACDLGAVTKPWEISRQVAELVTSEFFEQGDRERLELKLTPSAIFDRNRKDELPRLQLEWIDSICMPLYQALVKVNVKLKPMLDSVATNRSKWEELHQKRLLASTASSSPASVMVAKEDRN

Structure (SMILES)	Selectivity ratio [1]	IC50 [2]	IC50 (Phosphodiesterase 6)	Selectivity ratio [3]	IC50 [4]	Selectivity ratio [5]
CCCN1CC[C@@H](N2CC(=O)N3[C@H](c4ccc5c(c4)OCO5)c4[nH]c5ccccc5c4C[C@@H]3C2=O)C1	> 175	57 nM	> 10000 nM			
O=C1[C@H]2Cc3c([nH]c4ccccc34)[C@@H](c3ccc4c(c3)OCO4)N2C(=O)CN1C1CN(Cc2ccccc2)C1		164 nM			950 nM	
CN(C)CCN1CC(=O)N2[C@H](c3ccc4c(c3)OCO4)c3[nH]c4ccccc4c3C[C@@H]2C1=O		134 nM	8224 nM		53 nM	
O=C1[C@H]2Cc3c([nH]c4ccccc34)[C@@H](c3ccc4c(c3)OCO4)N2C(=O)CN1C1CCN(Cc2ccccc2)CC1		26 nM	1619 nM			
COc1cccc([C@@H]2c3[nH]c4ccccc4c3C[C@@H]3C(=O)N([C@@H]4CCN(Cc5ccccc5)C4)CC(=O)N23)c1 (stereo in doubt; form 2) [listing 1 of 2 here]		15.6 nM			11.8 nM	
CCCCCN1CC[C@@H](N2CC(=O)N3[C@H](c4ccc5c(c4)OCO5)c4[nH]c5ccccc5c4C[C@@H]3C2=O)C1	134	13.2 nM	1770 nM	2.3	31 nM	
Cc1ccc([C@@H]2c3[nH]c4ccccc4c3C[C@@H]3C(=O)N([C@@H]4CCN(Cc5ccccc5)C4)CC(=O)N23)cc1		12.8 nM			6.5 nM	0.5
COc1cccc([C@@H]2c3[nH]c4ccccc4c3C[C@@H]3C(=O)N([C@@H]4CCN(Cc5ccccc5)C4)CC(=O)N23)c1 (stereo in doubt; form 1) [listing 1 of 2 here]						1.5
O=C1[C@H]2Cc3c([nH]c4ccccc34)[C@@H](c3ccc4c(c3)OCO4)N2C(=O)CN1[C@@H]1CCN(Cc2ccccc2)C1			249 nM		5.5 nM	
CN(C)CC(=O)CN1CC[C@@H](N2CC(=O)N3[C@H](c4ccc5c(c4)OCO5)c4[nH]c5ccccc5c4C[C@@H]3C2=O)C1		19.8 nM		2.4	48 nM	
Cn1ccnc1CCN1CC[C@@H](N2CC(=O)N3[C@H](c4ccc5c(c4)OCO5)c4[nH]c5ccccc5c4C[C@@H]3C2=O)C1 (stereo in doubt; form 1) [listing 1 of 2 here]	640			2.6		
COc1cccc([C@@H]2c3[nH]c4ccccc4c3C[C@@H]3C(=O)N([C@@H]4CCN(Cc5ccccc5)C4)CC(=O)N23)c1 (stereo in doubt; form 1) [listing 2 of 2 here]		28.6 nM			44 nM	
COc1ccc([C@@H]2c3[nH]c4ccccc4c3C[C@@H]3C(=O)N([C@@H]4CCN(Cc5ccccc5)C4)CC(=O)N23)cc1OC		> 1000 nM			1000 nM	
O=C1[C@H]2Cc3c([nH]c4ccccc34)[C@@H](c3ccc4c(c3)OCO4)N2C(=O)CN1CCN1CCOCC1		56 nM	2966 nM			
COc1ccc([C@@H]2c3[nH]c4ccccc4c3C[C@@H]3C(=O)N([C@@H]4CCN(Cc5ccccc5)C4)CC(=O)N23)cc1C		132 nM			71 nM	0.5
O=C1[C@H]2Cc3c([nH]c4ccccc34)[C@@H](c3ccc4c(c3)OCO4)N2C(=O)CN1[C@H]1CCN(Cc2ccccc2)C1					85 nM	
O=C1[C@H]2Cc3c([nH]c4ccccc34)[C@@H](c3ccc4c(c3)OCO4)N2C(=O)CN1[C@@H]1CCN(CCC2CC2)C1	169	15.7 nM	2660 nM	2.7	43 nM	
COc1cccc([C@@H]2c3[nH]c4ccccc4c3C[C@@H]3C(=O)N([C@@H]4CCN(Cc5ccccc5)C4)CC(=O)N23)c1 (stereo in doubt; form 2) [listing 2 of 2 here]						0.8
NC(=O)CCN1CC[C@@H](N2CC(=O)N3[C@H](c4ccc5c(c4)OCO5)c4[nH]c5ccccc5c4C[C@@H]3C2=O)C1	189	8.4 nM	1601 nM	5.7	48 nM	
Cn1ccnc1CCN1CC[C@@H](N2CC(=O)N3[C@H](c4ccc5c(c4)OCO5)c4[nH]c5ccccc5c4C[C@@H]3C2=O)C1 (stereo in doubt; form 2) [listing 2 of 2 here]	173			2		
O=C1[C@H]2Cc3c([nH]c4ccccc34)[C@@H](c3ccc(O)nc3)N2C(=O)CN1[C@@H]1CCN(Cc2ccccc2)C1		127 nM			39 nM	0.3

Now from value to compound:

Selectivity ratio [1]	IC50 [2]	IC50 (Phosphodiesterase 6)	Selectivity ratio [3]	IC50 [4]	Selectivity ratio [5]	Structure (SMILES)
211	4 nM	846 nM	1.2	4.7 nM		O=C(CCN1CC[C@@H](N2CC(=O)N3[C@H](c4ccc5c(c4)OCO5)c4[nH]c5ccccc5c4C[C@@H]3C2=O)C1)N1CCC1
316	2.5 nM	807 nM	1.9	4.7 nM		CN(C)C(=O)CCN1CC[C@@H](N2CC(=O)N3[C@H](c4ccc5c(c4)OCO5)c4[nH]c5ccccc5c4C[C@@H]3C2=O)C1
144	1.9 nM	271 nM	1.3	2.4 nM		O=C1[C@H]2Cc3c([nH]c4ccccc34)[C@@H](c3ccc4c(c3)OCO4)N2C(=O)CN1[C@@H]1CCN(CCc2cccnc2)C1
172	3.6 nM	620 nM	1.2	4.3 nM		CCNC(=O)CCN1CC[C@@H](N2CC(=O)N3[C@H](c4ccc5c(c4)OCO5)c4[nH]c5ccccc5c4C[C@@H]3C2=O)C1
	2.7 nM			6.7 nM	2.5	COc1ccc([C@@H]2c3[nH]c4ccccc4c3C[C@@H]3C(=O)N([C@@H]4CCN(Cc5ccccc5)C4)CC(=O)N23)cc1
	4 nM		3			C=CCCN1CC[C@@H](N2CC(=O)N3[C@H](c4ccc5c(c4)OCO5)c4[nH]c5ccccc5c4C[C@@H]3C2=O)C1
	0.7 nM	125 nM		1.4 nM		Cn1ccnc1CCN1CC[C@@H](N2CC(=O)N3[C@H](c4ccc5c(c4)OCO5)c4[nH]c5ccccc5c4C[C@@H]3C2=O)C1 (stereo in doubt; form 2) [listing 1 of 2 here]
153	1.5 nM	226 nM	1.4	2.01 nM		O=C1[C@H]2Cc3c([nH]c4ccccc34)[C@@H](c3ccc4c(c3)OCO4)N2C(=O)CN1[C@@H]1CCN(CCc2ccccn2)C1
188	7.1 nM	1340 nM	3	22 nM		COCCCN1CC[C@@H](N2CC(=O)N3[C@H](c4ccc5c(c4)OCO5)c4[nH]c5ccccc5c4C[C@@H]3C2=O)C1
	0.8 nM	494 nM		2.2 nM		Cn1ccnc1CCN1CC[C@@H](N2CC(=O)N3[C@H](c4ccc5c(c4)OCO5)c4[nH]c5ccccc5c4C[C@@H]3C2=O)C1 (stereo in doubt; form 1) [listing 2 of 2 here]
300	1.2 nM	357 nM	2.9	3.5 nM		O=C1[C@H]2Cc3c([nH]c4ccccc34)[C@@H](c3ccc4c(c3)OCO4)N2C(=O)CN1[C@@H]1CCN(CCc2ncc[nH]2)C1
181	2 nM	358 nM	2.1	4.2 nM		O=C1[C@H]2Cc3c([nH]c4ccccc34)[C@@H](c3ccc4c(c3)OCO4)N2C(=O)CN1[C@@H]1CCN(CCc2cnccn2)C1

Reference: ChEMBL document CHEMBL1136701, “Design, synthesis and biological activity of beta-carboline-based type-5 phosphodiesterase inhibitors” (Bioorg Med Chem Lett, 2003)
